Legend:
[1] = target: T1, Amine oxidase [flavin-containing] A (Rattus norvegicus, UniProt P21396); assay: Inhibition of MAO-A in rat liver mitochondria using serotonin as substrate preincubated with enzyme for 60 mins prior to substrate addition
T1 sequence (P21396 whole entry): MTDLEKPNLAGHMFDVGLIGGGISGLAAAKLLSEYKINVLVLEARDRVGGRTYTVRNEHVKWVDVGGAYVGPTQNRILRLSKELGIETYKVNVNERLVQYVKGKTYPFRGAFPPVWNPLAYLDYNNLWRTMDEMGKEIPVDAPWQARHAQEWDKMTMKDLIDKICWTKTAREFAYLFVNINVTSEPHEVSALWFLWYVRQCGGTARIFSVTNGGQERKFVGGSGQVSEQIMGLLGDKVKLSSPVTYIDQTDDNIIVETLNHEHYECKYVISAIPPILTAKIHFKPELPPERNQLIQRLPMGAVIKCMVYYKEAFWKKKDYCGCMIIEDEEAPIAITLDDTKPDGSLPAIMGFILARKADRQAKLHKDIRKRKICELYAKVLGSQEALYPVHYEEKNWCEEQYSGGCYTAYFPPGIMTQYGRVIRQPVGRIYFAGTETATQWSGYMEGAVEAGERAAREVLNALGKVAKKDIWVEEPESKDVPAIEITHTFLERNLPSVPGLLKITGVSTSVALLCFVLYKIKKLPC

[2] = target: T2, Amine oxidase [flavin-containing] B (Bos taurus, UniProt P56560); assay: Inhibition of MAO-B in bovine brain mitochondria using benzylamine as substrate
T2 sequence (P56560 whole entry): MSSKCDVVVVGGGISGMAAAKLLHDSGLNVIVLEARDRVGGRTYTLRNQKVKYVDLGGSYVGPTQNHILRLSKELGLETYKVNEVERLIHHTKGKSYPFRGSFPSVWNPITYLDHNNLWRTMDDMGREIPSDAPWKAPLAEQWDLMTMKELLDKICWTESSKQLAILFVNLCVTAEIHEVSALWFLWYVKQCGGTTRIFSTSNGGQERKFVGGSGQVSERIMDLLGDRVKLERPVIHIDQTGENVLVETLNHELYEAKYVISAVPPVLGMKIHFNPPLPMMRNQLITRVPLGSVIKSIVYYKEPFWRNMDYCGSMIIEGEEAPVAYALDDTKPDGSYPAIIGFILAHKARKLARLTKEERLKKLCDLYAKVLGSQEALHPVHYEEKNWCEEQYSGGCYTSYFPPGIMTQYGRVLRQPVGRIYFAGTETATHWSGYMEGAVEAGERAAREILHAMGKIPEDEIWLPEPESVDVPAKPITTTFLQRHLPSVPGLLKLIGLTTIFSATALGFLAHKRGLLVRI

[3] = Selectivity index, ratio of IC50 for MAO-B in bovine brain mitochondria to IC50 for MAO-A in rat liver mitochondria
How it was run: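 Enzyme source was mitochondria: rat liver for MAO-A, and bovine brain for MAO-B. Compounds were preincubated 60 min with enzyme before substrate was added: serotonin for MAO-A, benzylamine for MAO-B. Clorgyline served as the irreversible, time-dependent reference. Values are reported as IC50, and the selectivity index was derived from the MAO-A and MAO-B IC50s.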

[4] = system: Mus musculus; assay: Toxicity in mouse assessed as mortality up to 250 mg/kg, po; assay type: organism-based; conditions: in vivo
How it was run: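 Acute oral toxicity study in male mice, with oral dosing up to 250 mg/kg and mortality recorded.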

[5] = system: Mus musculus; assay: Toxicity in mouse up to dosed through parenteral route; conditions: in vivo

Structure (SMILES) | IC50 [1] [µM] | IC50 [2] [µM] | Selectivity Index [3] | Activity [4] | Activity [5]
COC(=O)[C@@H](NC(=O)c1ccc(NC(=O)C(=O)c2ccccc2NC(C)=O)cc1)C(C)C | 0.0028 | 430 | 154000 | Non-toxic | Non-toxic
COC(=O)C(C)(C)NC(=O)c1ccc(NC(=O)C(=O)c2ccccc2NC(C)=O)cc1 | 0.043 | 360 | 8370 | – | –
COC(=O)[C@H](C)NC(=O)c1ccc(NC(=O)C(=O)c2ccccc2NC(C)=O)cc1 | 0.036 | 730 | 20300 | Non-toxic | Non-toxic
COC(=O)CCNC(=O)c1ccc(NC(=O)C(=O)c2ccccc2NC(C)=O)cc1 | 0.018 | 530 | 29400 | Non-toxic | Non-toxic
COC(=O)C[C@H](NC(=O)c1ccc(NC(=O)C(=O)c2ccccc2NC(C)=O)cc1)C(=O)OC | 0.06 | 790 | 13200 | – | –
COC(=O)CCNC(=O)C(=O)c1ccccc1NC(C)=O | 0.033 | 990 | 30000 | Non-toxic | Non-toxic
COC(=O)CCCCCNC(=O)C(=O)c1ccccc1NC(C)=O | 0.068 | 590 | 8670 | – | –

The remaining compounds from weak to strong by IC50 [1], led by results:

IC50 [1] [µM] | IC50 [2] [µM] | Selectivity Index [3] | Structure (SMILES) | Activity [4] | Activity [5]
0.093 | 780 | 8380 | COC(=O)CCCCCNC(=O)c1ccc(NC(=O)C(=O)c2ccccc2NC(C)=O)cc1 | – | –
0.083 | 990 | 11900 | CCOC(=O)c1ccc(NC(=O)C(=O)c2ccccc2NC(C)=O)cc1 | – | –
0.072 | 480 | 6660 | COC(=O)[C@H](CC(C)C)NC(=O)C(=O)c1ccccc1NC(C)=O | – | –
0.062 | 950 | 15300 | COC(=O)CCCNC(=O)C(=O)c1ccccc1NC(C)=O | – | –
0.058 | 460 | 7930 | COC(=O)C[C@H](NC(=O)C(=O)c1ccccc1NC(C)=O)C(=O)OC | – | –
0.056 | 380 | 6780 | CC(=O)N1C(=O)C(=O)c2ccccc21 | – | –
0.049 | 590 | 12000 | COC(=O)CCCNC(=O)c1ccc(NC(=O)C(=O)c2ccccc2NC(C)=O)cc1 | – | –
0.048 | 380 | 7910 | COC(=O)C1(NC(=O)c2ccc(NC(=O)C(=O)c3ccccc3NC(C)=O)cc2)CCCC1 | – | –
0.036 | 280 | 7770 | COC(=O)[C@H](Cc1ccccc1)NC(=O)c1ccc(NC(=O)C(=O)c2ccccc2NC(C)=O)cc1 | – | –

— ChEMBL document CHEMBL3576764, “α-Ketoamino acid ester derivatives as promising MAO inhibitors” (Bioorg Med Chem Lett, 2014)
